Key:
[1] = system: K562; assay: Cell cycle arrest in human K562 cells assessed as accumulation at G1/S-phase at 5 uM after 48 hrs by propidium iodide staining based flow cytometry (reference value: 21.8%); type: functional
[2] = system: K562; assay: Cell cycle arrest in human K562 cells assessed as accumulation at G2/M-phase at 5 uM after 48 hrs by propidium iodide staining based flow cytometry (reference value: 35.3%); type: functional
[3] = molecular target: MMP-2/MMP-9 (Homo sapiens) (UniProt P08253+P14780); assay: Selectivity ratio of IC50 for recombinant human MMP9 (Phe107 to Pro449 residues) expressed in Escherichia coli to IC50 for recombinant human MMP2 (Tyr110 to Asp452 residues)
[4] = system: K562; assay: Anti-invasive activity against human K562 cells assessed as at 2.5 uM after 24 hrs by CyQuantGR dye based fluorimetric QCM EC matrix assay relative to control; type: functional; settings: K562, 24 h
Method in brief: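 K562 cells (1X10^6 cells/ml) starved overnight in FBS-free medium, then placed in inserts in FBS-free medium with 5% BSA, with 5% FBS medium below as chemoattractant. Treated at 2.5, 5 and 10 μM in triplicate for 24 h alongside an untreated control. Invaded cells were detached, stained with CyQuantGR and read by fluorescence (ex 480/em 520 nm). Results given as % of control, mean ± SD.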

## CCCCCNC(=O)CC[C@H](NS(=O)(=O)c1ccc([N+](=O)[O-])cc1)C(=O)O
[1]
  Activity: 19.6%
[2]
  Activity: 32.2%
[3]
  Ratio IC50: 1.42
[4]
  inhibition at 2.5 µM: 12.4%

From ChEMBL document CHEMBL4130487, “A pentanoic acid derivative targeting matrix metalloproteinase-2 (MMP-2) induces apoptosis in a chronic myeloid leukemia cell line” (Eur J Med Chem, 2017)
